In the library only some 2.2% were active in any assay of this set; here they are far more common.
IMP-1 inh-1: blocks Pseudomonas aeruginosa IMP-1 metallo-beta-lactamase; inhibition, % at 5.6 µM; purified IMP-1, nitrocefin hydrolysis, epi-absorbance fluorescence; AID 1556; 290,000 compounds, 0.45% hits;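 active = inhibition above the mean plus 3 SD of all compounds in the same screening run, cut at about 4.5% in these data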;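 note: 0% = IMP-1 with DMSO and 100% = DMSO wells lacking enzyme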
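System: purified IMP-1; amount: IMP-1 0.2 nM before substrate addition; compound: single dose, 5.6 µM; times: 25 °C, 15 min preincubation, 25 min reaction; signal: Epi-absorbance via hydrolysed-nitrocefin quenching of white-plate fluorescence, 480/530 nm, EDTA stop; benchmarks: DMSO with and without IMP-1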
PHOSPHO1 inh: blocks human PHOSPHO1 phosphatase activity. Q8TCT1. recombinant PHOSPHO1, absorbance phosphatase assay. inhibition, % at 13.3 µM. 290,000 compounds, 1.1% hits. AID 1565; in the data active = inhibition above about 60%
CR mimetic SO: caloric restriction mimetics inhibiting age-related superoxide in yeast; S. cerevisiae aged cells, superoxide DHE fluorescence; stronger effect = lower value; 330,000 compounds, 0.18% hits; superoxide response (% of plate mean), % at 10 µM;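 active = superoxide response under a set limit, about three screen SD below normal, cut at about 65% in these data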;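 note: yeast aged for seven days with compound at 30 °C before DHE staining; 100% = average MFI of all compound-treated wells on the plate with controls excluded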
PvdQ acylase: blocks Pseudomonas aeruginosa PvdQ acylase activity | purified PvdQ acylase, fluorescence plate reader | inhibition, % at 10 µM | 340,000 compounds, 0.063% hits; in the data active = inhibition above about 30%, passing the limit was not always enough;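 note: 0% = vehicle neutral wells and 100% = reference inhibitor wells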
VIM-2 inh: inhibitors of Pseudomonas aeruginosa VIM-2 metallo-beta-lactamase | purified VIM-2, nitrocefin hydrolysis, epi-absorbance fluorescence | AID 1527 | inhibition, % at 5.6 µM | 290,000 compounds, 0.89% hits;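 active = inhibition above the mean of all tested compounds plus 3 SD, cutoff set per screening run, cut at about 7.5% in these data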;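 note: red hydrolysis product quenches plate fluorescence so inhibitors raise well fluorescence; 0% = enzyme with DMSO and 100% = DMSO without enzyme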
IMP-1 inh-2: IMP-1 inhibition, counter-screen for VIM-2 inhibitors; shares compounds with VIM-2 inh; purified IMP-1, nitrocefin hydrolysis, epi-absorbance fluorescence; inhibition, % at 5.6 µM; 1,300 tested, under 10 active; AID 1856; call rule not given here;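 note: 0% = enzyme with vehicle and 100% = vehicle without enzyme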
VIM-2 FRET ctr: counter-screen for VIM-2 inhibitors: epi-absorbance artifacts via FRET. shares compounds with VIM-2 inh. purified VIM-2, CCF2 FRET substrate hydrolysis. inhibition, % at 5.6 µM. 1,300 compounds, 23% hits;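 active = inhibition above the mean of all tested compounds plus 3 SD, cut at about 19% in these data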;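 note: 0% = VIM-2 plus DMSO and 100% = no enzyme wells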
TEM-1 inh: blocks E. coli TEM-1 beta-lactamase in VIM-2 selectivity screen. shares compounds with VIM-2 inh. Purified TEM-1, nitrocefin hydrolysis, epi-absorbance fluorescence. inhibition, % at 5.6 µM. 1,300 compounds, 3% hits;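 active = inhibition above that campaign's mean inhibition plus 3 SD, cut at about 0.46% in these data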;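 note: 0% = TEM-1 with DMSO and 100% = TEM-1 with 100 µM potassium clavulanate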
Target sequence (P62593 whole entry, looked up): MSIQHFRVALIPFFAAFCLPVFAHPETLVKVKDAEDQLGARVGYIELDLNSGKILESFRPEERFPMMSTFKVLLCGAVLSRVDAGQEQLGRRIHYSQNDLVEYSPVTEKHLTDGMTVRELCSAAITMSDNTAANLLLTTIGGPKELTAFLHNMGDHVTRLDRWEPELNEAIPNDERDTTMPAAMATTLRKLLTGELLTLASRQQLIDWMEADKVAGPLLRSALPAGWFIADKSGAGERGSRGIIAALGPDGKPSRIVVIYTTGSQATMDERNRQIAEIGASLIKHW
VIM-2 inh conf: confirmation of P. aeruginosa VIM-2 metallo-beta-lactamase inhibitors; shares compounds with VIM-2 inh; 1,300 compounds, 96% hits; purified VIM-2, nitrocefin hydrolysis, epi-absorbance; AID 2187; inhibition, % at 5.6 µM;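 active = inhibition of the VIM-2 beta-lactamase enzyme above about 11% from the earlier first-round screen, limit read from the data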;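 note: 0% = VIM-2 with DMSO and 100% = buffer wells without enzyme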
* marks the source's active call; other numbers are inactive results; x = no result given.

SMILES	IMP-1 inh-1	PHOSPHO1 inh	CR mimetic SO	PvdQ acylase	VIM-2 inh	IMP-1 inh-2	VIM-2 FRET ctr	TEM-1 inh	VIM-2 inh conf
O=C(COc1ccccc1)NCc1nnc2c3ccccc3c(-c3ccccc3)nn12	2	-14	114	-18	18*	2	6	1.0*	39*
Cc1cc(=O)oc2c3c(cc(OCC(=O)NCC4CCC(C(=O)O)CC4)c12)OC(C)(C)CC3 (configuration not stated)	-2	34	109	-18	-1	x	x	x	x
S=c1[nH]nc(-c2ccn[nH]2)n1-c1ccccc1Cl	-4	-152	86	11	17*	-3	34*	-4	22*
CC1(C)CC(NC(=O)COc2cc3oc(=O)c4c(c3cc2Cl)CCC4)CC(C)(C)N1	0	24	71	-9	34*	-2	1	-7	41*
CCS(=O)(=O)N1CCC(C(=O)NC2CCCCC2)CC1	0	-3	107	8	-3	x	x	x	x
C=CCOc1ccc2ccccc2c1CNn1c(C)n[nH]c1=S	-2	-78	106	-5	17*	-4	33*	-6	20*
Cc1ccc2[nH]c(C)c(/C=C/c3cc[n+](C)cc3)c2c1	4	-9	104	17	16*	1	2	0	26*
CC1CC(C)CN(c2ccc([N+](=O)[O-])cc2-c2nn[nH]n2)C1 (configuration not stated)	-4	6	83	14	33*	-1	61*	2.3*	45*
O=C(COC(=O)CCS(=O)(=O)c1ccc(F)cc1)NC1CCCCC1	x	x	92	-3	x	x	x	x	x
OC(CNCC(c1ccc(Cl)cc1Cl)c1c[nH]c2ccccc12)c1ccccc1 (configuration not stated)	1	42	95	-17	1	x	x	x	x
N#CC1CCN(C(=O)c2ccc3c(Cl)c4c(nc3c2)CCCC4)CC1	-1	12	96	-8	1	x	x	x	x
CCN1CCN(C(=O)C2CCC(=O)N(Cc3cccc(C(F)(F)F)c3)C2)CC1 (configuration not stated)	-1	34	100	-3	27*	-4	-1	-6	2
Cc1coc2c(C)c3oc(=O)c(CCC(=O)NCCCn4ccnc4)c(C)c3cc12	4	13	106	0	31*	-2	-6	-12	36*
CCCCn1c(-c2nn(C)c(C)c2Cl)n[nH]c1=S	-3	8	101	-5	36*	-3	66*	-8	46*
CC(/C=N/n1c(-c2cccnc2)n[nH]c1=S)=C\c1ccccc1	-2	41	90	5	6	x	x	x	x
O=C1NC(Cc2ccccc2)c2nc3cc(Cl)ccc3c(=O)n2-c2ccccc21 (configuration not stated)	x	x	98	x	x	x	x	x	x
Cc1cc(C(=O)OCC(=O)NC(=O)c2cccn2C)c2ccccc2n1	-3	12	112	-9	12*	-4	46*	-6	33*
COc1ccccc1NC(=O)Cn1nnc(-c2ccccc2NC(=O)c2cc3ccccc3oc2=O)n1	0	26	116	-2	-1	x	x	x	x
CC(C)CN(CC(C)C)C(=O)c1cc2c(=O)n3ccccc3nc2s1	-4	56	102	-22	1	x	x	x	x
Clc1ccccc1-c1nn2c(-c3ccncc3)nnc2s1	-3	72*	102	-12	22*	-4	0	-8	55*
CCN(CC)C(=O)c1[nH]cnc1C(=O)NCc1ccccc1	x	x	94	6	x	x	x	x	x
Cc1ccc(NC(=O)c2ncn(CCCN3CCN(Cc4cccc5ccccc45)CC3)n2)cc1C	x	x	x	3	x	x	x	x	x
CC(=O)NCc1nnc2c3ccccc3c(-c3ccccc3)nn12	-2	61*	104	7	22*	-3	-1	-4	33*

Screens (PubChem BioAssay)
